# Reference: ChEMBL document CHEMBL2424583, “Structure-activity relationship and in vitro and in vivo evaluation of the potent cytotoxic anti-microtubule agent N-(4-methoxyphenyl)-N,2,6-trimethyl-6,7-dihydro-5H-cyclopenta[d]pyrimidin-4-aminium chloride and its analogues as antitumor agents” (J Med Chem, 2013)
# The source made the active and inactive calls. The calls are words filed in the database; no cut-off is given here.
# How the values were obtained:
# Tubulin (Sus scrofa) [1] = target: T1, Tubulin (Sus scrofa) (UniProt P02554+P02550); experiment: Displacement of [3H]-colchicine from pig brain tubulin at 5 uM after 10 mins by scintillation counting analysis relative to control
# T1 sequence (P02550 whole entry, looked up): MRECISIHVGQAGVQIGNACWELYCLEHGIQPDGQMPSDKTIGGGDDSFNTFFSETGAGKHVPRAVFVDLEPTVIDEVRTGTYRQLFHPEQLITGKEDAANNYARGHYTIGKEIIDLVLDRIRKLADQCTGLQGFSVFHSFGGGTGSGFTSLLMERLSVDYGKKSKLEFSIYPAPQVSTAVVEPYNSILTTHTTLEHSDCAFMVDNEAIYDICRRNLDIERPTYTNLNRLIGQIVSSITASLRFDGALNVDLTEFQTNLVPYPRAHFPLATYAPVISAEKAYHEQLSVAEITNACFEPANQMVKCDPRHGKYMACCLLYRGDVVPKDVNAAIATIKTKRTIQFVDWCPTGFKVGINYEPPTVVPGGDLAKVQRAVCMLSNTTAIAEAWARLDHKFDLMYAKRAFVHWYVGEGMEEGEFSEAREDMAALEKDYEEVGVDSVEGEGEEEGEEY
# T1 sequence (P02554 whole entry, looked up): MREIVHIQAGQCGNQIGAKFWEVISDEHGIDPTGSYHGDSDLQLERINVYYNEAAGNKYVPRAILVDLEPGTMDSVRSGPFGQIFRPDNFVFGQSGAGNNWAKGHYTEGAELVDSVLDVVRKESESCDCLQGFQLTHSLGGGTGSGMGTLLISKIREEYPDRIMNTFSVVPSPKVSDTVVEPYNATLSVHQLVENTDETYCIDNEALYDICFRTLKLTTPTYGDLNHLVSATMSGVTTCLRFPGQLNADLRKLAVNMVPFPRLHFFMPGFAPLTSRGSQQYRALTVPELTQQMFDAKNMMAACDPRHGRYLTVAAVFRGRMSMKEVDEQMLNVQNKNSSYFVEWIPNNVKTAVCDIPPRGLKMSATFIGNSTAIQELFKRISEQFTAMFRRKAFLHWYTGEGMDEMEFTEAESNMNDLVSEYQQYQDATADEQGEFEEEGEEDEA
# Tubulin (Sus scrofa) [2] = target: T1, Tubulin (Sus scrofa); experiment: Displacement of [3H]-colchicine from pig brain tubulin at 1 uM after 10 mins by scintillation counting analysis relative to control
# MDA-MB-468 = experiment: Cytotoxicity against human MDA-MB-468 cells assessed as growth inhibition after 48 hrs by SRB assay; format: functional; settings: MDA-MB-468, 48 h
# BT-549 = experiment: Cytotoxicity against human BT549 cells assessed as growth inhibition after 48 hrs by SRB assay; format: functional; settings: BT-549, 48 h
# MDA-MB-231 = experiment: Cytotoxicity against human MDA-MB-231 cells assessed as growth inhibition after 48 hrs by SRB assay; format: functional; settings: MDA-MB-231, 48 h
# MCF7 = experiment: Cytotoxicity against human MCF7 cells assessed as growth inhibition after 48 hrs by SRB assay; format: functional; settings: MCF7, 48 h
# UO-31 = experiment: Cytotoxicity against human UO31 cells assessed as growth inhibition after 48 hrs by SRB assay; format: functional; settings: UO-31, 48 h
# TK-10 = experiment: Cytotoxicity against human TK10 cells assessed as growth inhibition after 48 hrs by SRB assay; format: functional; settings: TK-10, 48 h
# RXF 393 = experiment: Cytotoxicity against human RXF393 cells assessed as growth inhibition after 48 hrs by SRB assay; format: functional; settings: RXF 393, 48 h
# ACHN = experiment: Cytotoxicity against human ACHN cells assessed as growth inhibition after 48 hrs by SRB assay; format: functional
# A498 = experiment: Cytotoxicity against human A498 cells assessed as growth inhibition after 48 hrs by SRB assay; format: functional; settings: A498, 48 h
# 786-0 = experiment: Cytotoxicity against human 786-0 cells assessed as growth inhibition after 48 hrs by SRB assay; format: functional; settings: 786-0, 48 h
# SK-OV-3 = experiment: Cytotoxicity against human SKOV3 cells assessed as growth inhibition after 48 hrs by SRB assay; format: functional; settings: SK-OV-3, 48 h
# [3] = Cytotoxicity against human NCI-ADR-RES cells assessed as growth inhibition after 48 hrs by SRB assay; format: functional
# OVCAR-8 = experiment: Cytotoxicity against human OVCAR8 cells assessed as growth inhibition after 48 hrs by SRB assay; format: functional; settings: OVCAR-8, 48 h
# OVCAR-5 = experiment: Cytotoxicity against human OVCAR5 cells assessed as growth inhibition after 48 hrs by SRB assay; format: functional; settings: OVCAR-5, 48 h
# OVCAR-4 = experiment: Cytotoxicity against human OVCAR4 cells assessed as growth inhibition after 48 hrs by SRB assay; format: functional; settings: OVCAR-4, 48 h
# OVCAR-3 = experiment: Cytotoxicity against human OVCAR3 cells assessed as growth inhibition after 48 hrs by SRB assay; format: functional; settings: OVCAR-3, 48 h
# UACC-62 = experiment: Cytotoxicity against human UACC62 cells assessed as growth inhibition after 48 hrs by SRB assay; format: functional; settings: UACC-62, 48 h
# SK-MEL-2 = experiment: Cytotoxicity against human SK-MEL-2 cells assessed as growth inhibition after 48 hrs by SRB assay; format: functional; settings: SK-MEL-2, 48 h
# M14 = experiment: Cytotoxicity against human M14 cells assessed as growth inhibition after 48 hrs by SRB assay; format: functional; settings: M14, 48 h
# LOX IMVI = experiment: Cytotoxicity against human LOXIMVI cells assessed as growth inhibition after 48 hrs by SRB assay; format: functional
# U-251 = experiment: Cytotoxicity against human U251 cells assessed as growth inhibition after 48 hrs by SRB assay; format: functional; settings: U-251, 48 h
# SF-539 = experiment: Cytotoxicity against human SF539 cells assessed as growth inhibition after 48 hrs by SRB assay; format: functional; settings: SF-539, 48 h
# SF-295 = experiment: Cytotoxicity against human SF295 cells assessed as growth inhibition after 48 hrs by SRB assay; format: functional; settings: SF-295, 48 h
# SF-268 = experiment: Cytotoxicity against human SF268 cells assessed as growth inhibition after 48 hrs by SRB assay; format: functional; settings: SF-268, 48 h
# SW-620 = experiment: Cytotoxicity against human SW620 cells assessed as growth inhibition after 48 hrs by SRB assay; format: functional; settings: SW-620, 48 h
# HT-29 = experiment: Cytotoxicity against human HT-29 cells assessed as growth inhibition after 48 hrs by SRB assay; format: functional; settings: HT-29, 48 h
# HCT-15 = experiment: Cytotoxicity against human HCT15 cells assessed as growth inhibition after 48 hrs by SRB assay; format: functional; settings: HCT-15, 48 h
# HCT-116 = experiment: Cytotoxicity against human HCT116 cells assessed as growth inhibition after 48 hrs by SRB assay; format: functional; settings: HCT-116, 48 h
# HCC 2998 = experiment: Cytotoxicity against human HCC2998 cells assessed as growth inhibition after 48 hrs by SRB assay; format: functional; settings: HCC 2998, 48 h
# NCI-H522 = experiment: Cytotoxicity against human NCI-H522 cells assessed as growth inhibition after 48 hrs by SRB assay; format: functional; settings: NCI-H522, 48 h
# COLO 205 = experiment: Cytotoxicity against human COLO205 cells assessed as growth inhibition after 48 hrs by SRB assay; format: functional; settings: COLO 205, 48 h
# NCI-H460 = experiment: Cytotoxicity against human NCI-H460 cells assessed as growth inhibition after 48 hrs by SRB assay; format: functional; settings: NCI-H460, 48 h
# NCI-H322M = experiment: Cytotoxicity against human NCI-H322M cells assessed as growth inhibition after 48 hrs by SRB assay; format: functional
# HOP-92 = experiment: Cytotoxicity against human HOP92 cells assessed as growth inhibition after 48 hrs by SRB assay; format: functional; settings: HOP-92, 48 h
# HOP-62 = experiment: Cytotoxicity against human HOP62 cells assessed as growth inhibition after 48 hrs by SRB assay; format: functional; settings: HOP-62, 48 h
# A549 = experiment: Cytotoxicity against human A549 cells assessed as growth inhibition after 48 hrs by SRB assay; format: functional; settings: A549, 48 h
# SR = experiment: Cytotoxicity against human SR cells assessed as growth inhibition after 48 hrs by SRB assay; format: functional
# MOLT-4 = experiment: Cytotoxicity against human MOLT4 cells assessed as growth inhibition after 48 hrs by SRB assay; format: functional; settings: MOLT-4, 48 h
# K562 = experiment: Cytotoxicity against human K562 cells assessed as growth inhibition after 48 hrs by SRB assay; format: functional; settings: K562, 48 h
# HL-60(TB) = experiment: Cytotoxicity against human HL-60(TB) cells assessed as growth inhibition after 48 hrs by SRB assay; format: functional; settings: HL-60, 48 h
# CCRF-CEM = experiment: Cytotoxicity against human CCRF-CEM cells assessed as growth inhibition after 48 hrs by SRB assay; format: functional
# MDA-MB-435 = experiment: Cell cycle arrest in human MDA-MB-435 cells assessed as […] at 25 nM after 24 hrs by FACS flow cytometric analysis; format: functional, cell-based
# How it was run: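 MDA-MB-435 cells plated and allowed to adhere 24 h, then exposed to drug for 24 h. Cells harvested, stained with Krishan's reagent, and DNA content analysed by flow cytometry.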
smiles,measurement,setting,value
COc1ccc(N(C)c2nc(C)nc3c2CC(C)C3)cc1.Cl (racemic),inhibition (INH),Tubulin (Sus scrofa) [1],84%
same,inhibition,Tubulin (Sus scrofa) [2],60%
same,GI50,MDA-MB-468,< 0.01 µM
same,GI50,BT-549,0.0219 µM
same,GI50,MDA-MB-231,0.0246 µM
same,GI50,MCF7,< 0.01 µM
same,GI50,UO-31,0.0134 µM
same,GI50,TK-10,0.292 µM
same,GI50,RXF 393,< 0.01 µM
same,GI50,ACHN,0.0146 µM
same,GI50,A498,< 0.01 µM
same,GI50,786-0,0.0348 µM
same,GI50,SK-OV-3,0.0275 µM
same,GI50,[3],< 0.01 µM
same,GI50,OVCAR-8,0.0328 µM
same,GI50,OVCAR-5,0.0385 µM
same,GI50,OVCAR-4,0.0268 µM
same,GI50,OVCAR-3,< 0.01 µM
same,GI50,UACC-62,< 0.01 µM
same,GI50,SK-MEL-2,0.0331 µM
same,GI50,M14,0.0102 µM
same,GI50,LOX IMVI,0.0227 µM
same,GI50,U-251,0.0125 µM
same,GI50,SF-539,0.0114 µM
same,GI50,SF-295,< 0.01 µM
same,GI50,SF-268,0.0152 µM
same,GI50,SW-620,< 0.01 µM
same,GI50,HT-29,0.0118 µM
same,GI50,HCT-15,< 0.01 µM
same,GI50,HCT-116,0.0151 µM
same,GI50,HCC 2998,0.024 µM
same,GI50,NCI-H522,< 0.01 µM
same,GI50,COLO 205,0.0183 µM
same,GI50,NCI-H460,0.0234 µM
same,GI50,NCI-H322M,0.059 µM
same,GI50,HOP-92,0.0554 µM
same,GI50,HOP-62,0.0194 µM
same,GI50,A549,0.0244 µM
same,GI50,SR,< 0.01 µM
same,GI50,MOLT-4,0.0318 µM
same,GI50,K562,< 0.01 µM
same,GI50,HL-60(TB),< 0.01 µM
same,GI50,CCRF-CEM,0.0163 µM
same,Activity,MDA-MB-435,Active
